Values after ≈ are worked out from the molar mass of the structure shown. Active and inactive are the calls of the source. The rule behind the calls is not given here.
How the values were obtained:
HepG2 = experiment: Antitumor activity against human HepG2 cells assessed as inhibition of cell growth measured after 48 hrs by MTT assay; type: functional, cell-based; settings: HepG2, 48 h
Procedure, shortened: (§1)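 MTT assay; cells seeded in 96-well plates, exposed 48 h to freshly prepared compound at five concentrations, four replicate wells each; MTT (5 mg/mL) added for 4 h, formazan dissolved in DMSO, absorbance at 490 nm. IC50 by nonlinear regression; mean of three independent experiments.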

HCT-116 = experiment: Antitumor activity against human HCT-116 cells assessed as inhibition of cell growth measured after 48 hrs by MTT assay; type: functional, cell-based; settings: HCT-116, 48 h; procedure, shortened: as §1
SW1990 = experiment: Antitumor activity against human SW1990 cells assessed as inhibition of cell growth measured after 48 hrs by MTT assay; type: functional, cell-based; settings: SW1990, 48 h; procedure, shortened: as §1
HEK293 = experiment: Cytotoxicity against human HEK293 cells assessed as reduction in cell viability measured after 48 hrs by MTT assay; type: cell-based; settings: HEK293, 48 h; procedure, shortened: as §1
[1] = biological target: T1, DNA topoisomerase 1 (Homo sapiens) (UniProt P11387); experiment: Inhibition of human recombinant Topoisomerase 1 using supercoiled pBR322 DNA as substrate at 100 uM incubated for 30 mins by ethidium bromide staining based agarose gel electrophoresis
T1 sequence (whole entry): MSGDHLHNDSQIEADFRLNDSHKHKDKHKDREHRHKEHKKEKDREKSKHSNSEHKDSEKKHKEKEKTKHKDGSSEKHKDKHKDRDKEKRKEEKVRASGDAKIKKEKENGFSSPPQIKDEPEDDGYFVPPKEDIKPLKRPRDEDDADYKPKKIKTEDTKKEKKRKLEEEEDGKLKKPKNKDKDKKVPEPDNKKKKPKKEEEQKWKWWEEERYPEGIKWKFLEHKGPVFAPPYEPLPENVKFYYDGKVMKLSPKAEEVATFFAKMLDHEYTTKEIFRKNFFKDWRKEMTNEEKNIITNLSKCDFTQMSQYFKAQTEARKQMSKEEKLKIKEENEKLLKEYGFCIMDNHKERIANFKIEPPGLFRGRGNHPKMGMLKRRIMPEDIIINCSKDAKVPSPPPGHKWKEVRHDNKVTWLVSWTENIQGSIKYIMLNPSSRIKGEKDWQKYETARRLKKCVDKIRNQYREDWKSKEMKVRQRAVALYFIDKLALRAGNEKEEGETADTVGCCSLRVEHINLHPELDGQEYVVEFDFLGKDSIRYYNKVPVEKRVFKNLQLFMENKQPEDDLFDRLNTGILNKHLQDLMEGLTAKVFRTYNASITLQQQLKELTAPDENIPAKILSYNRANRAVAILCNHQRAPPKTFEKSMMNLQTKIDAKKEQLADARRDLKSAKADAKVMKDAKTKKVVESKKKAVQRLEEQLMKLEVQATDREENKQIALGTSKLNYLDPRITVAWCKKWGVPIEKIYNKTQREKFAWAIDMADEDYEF
Procedure, shortened: (§2)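 Cell-free relaxation assay: 1 U recombinant human Topo I with 0.5 µg supercoiled pBR322 in Topo I buffer (Tris-HCl pH 8.0, KCl, MgCl2, DTT, 0.1% BSA), 37 °C for 30 min. 10-HCPT and irinotecan as positive controls. Supercoiled, relaxed and nicked forms resolved on 0.8% agarose in TAE, 90 V for 2 h, ethidium bromide stained.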

[2] = biological target: T1, DNA topoisomerase 1 (Homo sapiens); experiment: Inhibition of human recombinant Topoisomerase 1 using supercoiled pBR322 DNA as substrate at 50 uM incubated for 30 mins by ethidium bromide staining based agarose gel electrophoresis; procedure, shortened: as §2
[3] = Aqueous solubility of the compound in 0.1 M Na2HPO4 solution at pH 7.4 incubated for 24 hrs by HPLC analysis; type: physicochemical; settings: buffer, pH 7.4, 24 h
Procedure, shortened: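 Excess solid shaken in 0.2 mL 0.1 M phosphate buffer, pH 7.4, at 25 °C for 24 h, then filtered. Filtrate (100 µL) diluted to 1.5 mL and analysed by isocratic HPLC (CH3CN:H2O 40/60, 1.0 mL/min, 35 °C column, 254 nm). Concentration read from a calibration curve built from DMSO standards. Values are the mean of triplicate determinations, in mg/mL.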

[4] = Stability of compound in 10% phosphate buffer assessed as proportion of lactone form level at pH 7.4 measured after 48 hrs by HPLC analysis; type: physicochemical; settings: read-out: Drug metabolism
Procedure, shortened: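 1.0 mg dissolved in 50 mL 0.1 M phosphate buffer, pH 7.4, and shaken at 37 °C. […] Lactone versus carboxylate (ring-opened) form quantified by HPLC area normalisation. Mean of triplicate determinations.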

| Structure (SMILES) | IC50 (HepG2) | IC50 (HCT-116) | IC50 (SW1990) | IC50 (HEK293) | inhibition [1] | inhibition [2] | solubility [3] | remaining at 48 h [4] |
| --- | --- | --- | --- | --- | --- | --- | --- | --- |
| CC[C@@]1(OC(=O)NCCOCCOCCO[C@@H]2O[C@H](COC(C)=O)[C@@H](OC(C)=O)[C@H](OC(C)=O)[C@H]2OC(C)=O)C(=O)OCc2c1cc1n(c2=O)Cc2cc3ccccc3nc2-1 | 0.7 µM | 0.8 µM | 4.5 µM | 0.6 µM | – | – | – | – |
| CC[C@@]1(OC(=O)NCCOCCOCCO[C@@H]2O[C@H](COC(C)=O)[C@@H](OC(C)=O)[C@H](OC(C)=O)[C@@H]2OC(C)=O)C(=O)OCc2c1cc1n(c2=O)Cc2cc3ccccc3nc2-1 | 1.6 µM | 0.6 µM | 28.9 µM | 3.4 µM | – | – | – | – |
| CC[C@@]1(OC(=O)NCCOCCO[C@@H]2O[C@H](CO)[C@@H](O)[C@H](O)[C@@H]2O)C(=O)OCc2c1cc1n(c2=O)Cc2cc3ccccc3nc2-1 | 0.3 µM | 5.6 µM | 3.2 µM | 22.4 µM | – | – | – | – |
| CC[C@@]1(OC(=O)NCCO[C@@H]2O[C@H](COC(C)=O)[C@H](OC(C)=O)[C@H](OC(C)=O)[C@H]2OC(C)=O)C(=O)OCc2c1cc1n(c2=O)Cc2cc3ccccc3nc2-1 | 60.2 µM | 29.5 µM | 37.5 µM | 8.6 µM | – | – | – | – |
| CC[C@@]1(OC(=O)NCCOCCOCCO[C@@H]2O[C@H](COC(C)=O)[C@H](OC(C)=O)[C@H](OC(C)=O)[C@H]2OC(C)=O)C(=O)OCc2c1cc1n(c2=O)Cc2cc3ccccc3nc2-1 | 0.7 µM | 0.9 µM | 8.3 µM | 0.8 µM | Active | – | – | – |
| CC[C@@]1(OC(=O)NCCOCCO[C@@H]2O[C@H](COC(C)=O)[C@@H](OC(C)=O)[C@H](OC(C)=O)[C@@H]2O[C@H]2O[C@H](COC(C)=O)[C@@H](OC(C)=O)[C@H](OC(N)=O)[C@H]2OC(C)=O)C(=O)OCc2c1cc1n(c2=O)Cc2cc3ccccc3nc2-1 | 1.6 µM | 1.3 µM | 11.3 µM | 1.5 µM | Active | Active | – | – |
| CC[C@@]1(OC(=O)NCCO[C@@H]2O[C@H](COC(C)=O)[C@@H](OC(C)=O)[C@H](OC(N)=O)[C@@H]2OC(C)=O)C(=O)OCc2c1cc1n(c2=O)Cc2cc3ccccc3nc2-1 | 18.5 µM | 10.8 µM | 20.6 µM | 3.9 µM | – | – | – | – |
| CC[C@@]1(OC(=O)NCCOCCOCCO[C@@H]2O[C@H](CO)[C@@H](O)[C@H](O)[C@@H]2O)C(=O)OCc2c1cc1n(c2=O)Cc2cc3ccccc3nc2-1 | 0.8 µM | 0.5 µM | 16.3 µM | 0.6 µM | – | – | – | – |
| CC[C@@]1(OC(=O)NCCOCCOCCOC2O[C@H](COC(C)=O)[C@@H](OC(C)=O)[C@H](OC(N)=O)[C@@H]2OC(C)=O)C(=O)OCc2c1cc1n(c2=O)Cc2cc3ccccc3nc2-1 (single isomer, unassigned) | 1.8 µM | 4.6 µM | 31.4 µM | 3.4 µM | – | – | – | – |
| CC[C@@]1(OC(=O)NCCO[C@@H]2O[C@H](CO)[C@@H](O)[C@H](O)[C@H]2O)C(=O)OCc2c1cc1n(c2=O)Cc2cc3ccccc3nc2-1 | 3.8 µM | 4.3 µM | 10.3 µM | 3.5 µM | – | – | – | – |
| CC[C@@]1(OC(=O)NCCOCCO[C@@H]2O[C@H](CO)[C@H](O)[C@H](O)[C@H]2O)C(=O)OCc2c1cc1n(c2=O)Cc2cc3ccccc3nc2-1 | 2.8 µM | 2.6 µM | 10.6 µM | 43.5 µM | – | – | – | – |
| CC[C@@]1(OC(=O)NCCOCCO[C@@H]2O[C@H](CO)[C@@H](O)[C@H](O)[C@H]2O)C(=O)OCc2c1cc1n(c2=O)Cc2cc3ccccc3nc2-1 | 1.2 µM | 0.5 µM | 9.6 µM | 24.6 µM | – | – | – | – |
| CC[C@@]1(OC(=O)NCCO[C@@H]2O[C@H](COC(C)=O)[C@@H](OC(C)=O)[C@H](OC(C)=O)[C@H]2OC(C)=O)C(=O)OCc2c1cc1n(c2=O)Cc2cc3ccccc3nc2-1 | 29.9 µM | 15 µM | 24.8 µM | 29.5 µM | – | – | – | – |
| CC[C@@]1(OC(=O)NCCO[C@@H]2O[C@H](COC(C)=O)[C@@H](OC(C)=O)[C@H](OC(C)=O)[C@@H]2OC(C)=O)C(=O)OCc2c1cc1n(c2=O)Cc2cc3ccccc3nc2-1 | 4.3 µM | 7.5 µM | 9.7 µM | 2.3 µM | – | – | – | – |
| CC[C@@]1(OC(=O)NCCOCCOCCO[C@@H]2O[C@H](CO)[C@@H](O)[C@H](O)[C@H]2O)C(=O)OCc2c1cc1n(c2=O)Cc2cc3ccccc3nc2-1 | 1.3 µM | 4.8 µM | 12.5 µM | 0.7 µM | – | – | – | – |
| CC[C@@]1(OC(=O)NCCO[C@@H]2O[C@H](CO)[C@@H](O)[C@H](OC(N)=O)[C@@H]2O)C(=O)OCc2c1cc1n(c2=O)Cc2cc3ccccc3nc2-1 | 11.6 µM | 2.3 µM | 32.8 µM | 3.2 µM | – | – | – | – |
| CC[C@@]1(OC(=O)NCCOCCO[C@@H]2O[C@H](COC(C)=O)[C@@H](OC(C)=O)[C@H](OC(N)=O)[C@@H]2OC(C)=O)C(=O)OCc2c1cc1n(c2=O)Cc2cc3ccccc3nc2-1 | 3.7 µM | 3.6 µM | 7.6 µM | 50.2 µM | – | – | – | – |
| CC[C@@]1(OC(=O)NCCOCCOCCO[C@@H]2O[C@H](CO)[C@H](O)[C@H](O)[C@H]2O)C(=O)OCc2c1cc1n(c2=O)Cc2cc3ccccc3nc2-1 | 1.2 µM | 8.2 µM | 19.9 µM | 0.7 µM | Active | – | – | – |
| CC[C@@]1(OC(=O)NCCOCCOCCO[C@@H]2O[C@H](CO)[C@@H](O)[C@H](OC(N)=O)[C@@H]2O)C(=O)OCc2c1cc1n(c2=O)Cc2cc3ccccc3nc2-1 | 0.8 µM | 0.9 µM | 18.2 µM | 0.4 µM | – | – | – | – |
| CC[C@@]1(OC(=O)NCCO[C@@H]2O[C@H](CO)[C@@H](O)[C@H](O)[C@@H]2O)C(=O)OCc2c1cc1n(c2=O)Cc2cc3ccccc3nc2-1 | 10.3 µM | 8.2 µM | 20.4 µM | 5.8 µM | – | – | – | – |
| CC[C@@]1(OC(=O)NCCOCCOC2O[C@H](COC(C)=O)[C@@H](OC(C)=O)[C@H](OC(C)=O)[C@H]2OC(C)=O)C(=O)OCc2c1cc1n(c2=O)Cc2cc3ccccc3nc2-1 (single isomer, unassigned) | 2.1 µM | 4.2 µM | 10.3 µM | 12.3 µM | – | – | – | – |
| CC[C@@]1(OC(=O)NCCO[C@@H]2O[C@H](COC(C)=O)[C@@H](OC(C)=O)[C@H](OC(C)=O)[C@@H]2O[C@H]2O[C@H](COC(C)=O)[C@@H](OC(C)=O)[C@H](OC(N)=O)[C@H]2OC(C)=O)C(=O)OCc2c1cc1n(c2=O)Cc2cc3ccccc3nc2-1 | 4.2 µM | 6.7 µM | 25.1 µM | 1.6 µM | Active | – | – | – |
| CC[C@@]1(O)C(=O)OCc2c1cc1n(c2=O)Cc2cc3cc(O)ccc3nc2-1 | – | – | – | – | Active | – | – | – |
| CC[C@@]1(O)C(=O)OCc2c1cc1n(c2=O)Cc2cc3ccccc3nc2-1 [CAMPTOTHECIN] | 0.4 µM | 0.4 µM | 0.2 µM | 0.6 µM | – | – | 60 µg/mL (≈ 172 µM) | 5% |
| CC[C@@]1(OC(=O)NCCOCCOC2O[C@H](COC(C)=O)[C@@H](OC(C)=O)[C@H](OC(C)=O)[C@@H]2OC(C)=O)C(=O)OCc2c1cc1n(c2=O)Cc2cc3ccccc3nc2-1 (single isomer, unassigned) | 4.8 µM | 4.4 µM | 10.3 µM | 20.6 µM | – | – | – | – |
| CC[C@@]1(OC(=O)NCCO[C@@H]2O[C@H](CO)[C@H](O)[C@H](O)[C@H]2O)C(=O)OCc2c1cc1n(c2=O)Cc2cc3ccccc3nc2-1 | 4.9 µM | 4.1 µM | 9.3 µM | 2.2 µM | – | – | – | – |
